Test results taken from PubChem BioAssay.
Activity calls are given as the source filed them.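 Rule for the calls, unless noted: active = viability loss from added drug above about 55%, and viability with drug at most 40%, in both replicates (limit read from the data, passing the limit was not always enough); inconclusive = both conditions met in only one replicate; inactive = neither replicate meets both conditions.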 Peptide text beside a SMILES is read from it. * marks the point of attachment. Boc = CC(C)(C)OC(=O)*

How the values were obtained:
[1] = SK-BR-3 cell growth inhibitors, pilot screen, 24 h, human (AID 572;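 active = viability at or below 10% of carrier control in both of two separate runs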;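 note: compound exposure lasted between 18 and 24 h rather than exactly 24 h; 100% = carrier-treated control wells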); conditions: SK-BR-3 viability, CellTiter-Glo luminescence, at 10 µM, stronger effect = lower value
[2] = HUVEC growth inhibition – cell-based, human, primary screen (AID 575;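 active = viability at or below 30% in both replicate assays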;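 note: 100% = median of untreated cell wells with 0.1% DMSO on each plate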); conditions: HUVEC proliferation, CellTiter-Glo luminescence, 72 h; at 10 µM; stronger effect = lower value
Procedure, shortened: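 material = primary HUVEC, no more than 12 passages | input = 1250 cells per well | controls = vehicle and MePR control wells | measured by = CTG luminescence | times = 72 h compound incubation | format = collagen-coated 384-well format | read-out = % viability vs DMSO wells | doses = single 10 µM dose, 0.1% DMSO, from 5x medium stock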

[3] = growth inhibitors of H69AR lung tumor, primary screen, human, duplicate replicates (AID 580;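 active = viability at or under a set limit in both replicates, limit being median viability minus 3 SD, cut at about 48% in these data, passing the limit was not always enough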;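 note: 100% = mean luminescence of untreated wells and 0% = no signal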); conditions: H69AR lung tumor cells viability, ATP luminescence, 72 h; at 10 µM; stronger effect = lower value
[4] = reversal of MRP1-mediated doxorubicin resistance, pilot screen, H69AR cells, doxorubicin co-treatment (AID 601); conditions: CellTiter-Glo, 72 h, at 10 µM; for differential viability (reversal): stronger effect = higher value
[5] = 384-well plate pilot, post-Golgi transport modulator project, inhibition of yeast transport mutant growth (AID 636; in the data active = inhibition above about 31%); conditions: absorbance 615 nm, about 18 h, stronger effect = higher value
[6] = growth suppression of yeast trafficking mutant, preliminary HTS, modulators of trafficking downstream of Golgi apparatus project, 1536-format plate, OD 615 nm (AID 637; in the data active = inhibition above about 30%); conditions: yeast transport mutant growth, absorbance 615 nm, 18 h; stronger effect = higher value
[7] = H69AR cells + 2 uM doxorubicin, measured here: viability with 2 uM doxorubicin, stronger effect = lower value
[8] = H69AR cells, compound alone cytotoxicity

SMILES	viability [1]	viability [2]	viability [3]	differential viability (reversal) ([4]; H69AR cells + 2 uM doxorubicin)	viability [4, 7]	viability [4, 8]	inhibition [5]	inhibition [6]
CCOc1ccccc1OCCCCN1CCCC1	87% (inactive)	109% (inactive)	91.5% (inactive)	2.1% (inactive)	89.4%	91.5%	-2.21% (inactive)	-1.97% (inactive)
CC(C)(Oc1ccc(CCNC(=O)c2ccc(Cl)cc2)cc1)C(=O)O	95% (inactive)	83.1% (inactive)	105% (inactive)	8.17% (inactive)	96.8%	105%	-4.29% (inactive)	-0.67% (inactive)
CCCCc1nc(NCCN2CCOCC2)c(C#N)c2c1COC(C)(C)C2	76% (inactive)	94.1% (inactive)	91.6% (inactive)	4.02% (inactive)	87.5%	91.6%	5.48% (inactive)	6.77% (inactive)
CC(C)C(=O)N1CCN(c2nc(-c3ccccc3)c3c(c2C#N)CCCC3)CC1	103% (inactive)	74.5% (inactive)	89.2% (inactive)	11.5% (inactive)	77.7%	89.2%	8.51% (inactive)	5.09% (inactive)
CCOc1ncccc1C(=O)Nc1ccc(Cl)cc1	92% (inactive)	91.4% (inactive)	79.8% (inactive)	-3.41% (inactive)	83.2%	79.8%	1.17% (inactive)	0.49% (inactive)
N#CC1=C(N)N2C(=C(C#N)C13CCCCC3)SC1CCCCC12O (stereo unspecified)	72% (inactive)	88.2% (inactive)	76.1% (inactive)	6.71% (inactive)	69.4%	76.1%	-3.01% (inactive)	8.91% (inactive)
O=C(Nc1ccncc1)C1c2ccccc2Oc2ccccc21	121% (inactive)	100% (inactive)	92.3% (inactive)	-8.33% (inactive)	101%	92.3%	-2.3% (inactive)	14.4% (inactive)
CC1CCCC(C)N1C(=O)CSc1nnc(-c2cccs2)o1 (stereo unspecified)	92% (inactive)	106% (inactive)	95.1% (inactive)	-1.69% (inactive)	96.8%	95.1%	0.54% (inactive)	-3.09% (inactive)
O=C(C1CCN(S(=O)(=O)c2cnc[nH]2)CC1)N1CCN(c2ncccn2)CC1	112% (inactive)	111% (inactive)	102% (inactive)	19.5% (inactive)	82.8%	102%	-5.33% (inactive)	0% (inactive)
CC(C)(C)NC(=O)CN(Cc1cccs1)C(=O)c1csnn1	96% (inactive)	99.7% (inactive)	105% (inactive)	-2.3% (inactive)	108%	105%	-7.12% (inactive)	-0.36% (inactive)
Cc1ccc(S(=O)(=O)NCC(=O)OCN2C(=O)c3ccccc3C2=O)cc1	94% (inactive)	99.6% (inactive)	105% (inactive)	-10.3% (inactive)	115%	105%	-2.73% (inactive)	0.16% (inactive)
O=[N+]([O-])c1cccc2cn[nH]c12	113% (inactive)	88.6% (inactive)	99.5% (inactive)	9.56% (inactive)	90%	99.5%	-0.91% (inactive)	1.17% (inactive)
COc1ccc(OCCOC(=O)c2cccc(-n3cnnn3)c2)cc1	90% (inactive)	107% (inactive)	100% (inactive)	7.56% (inactive)	92.6%	100%	-8.36% (inactive)	1.64% (inactive)
O=C(Nc1ccccc1C(=O)N1CCOCC1)c1cccc(S(=O)(=O)N2CCCC2)c1	112% (inactive)	92.3% (inactive)	88.2% (inactive)	-1.19% (inactive)	89.3%	88.2%	-2.08% (inactive)	0.49% (inactive)
COc1ccc(Cn2nnnc2CN2CCOCC2)cc1	100% (inactive)	97.4% (inactive)	96.7% (inactive)	-5.83% (inactive)	102%	96.7%	-6.85% (inactive)	-0.81% (inactive)
c1cncc(C2Nc3ccccc3-c3nc4ccccc4n32)c1 (stereo unspecified)	90% (inactive)	98.1% (inactive)	78.7% (inactive)	-12.2% (inactive)	90.9%	78.7%	-2.53% (inactive)	0.91% (inactive)
COc1cc(C(=O)NCC(=O)OCC(=O)c2ccc[nH]2)cc(OC)c1OC	76% (inactive)	101% (inactive)	91.5% (inactive)	-3.86% (inactive)	95.3%	91.5%	-4.38% (inactive)	-0.55% (inactive)
Cc1cccn2c(=O)c3cc(C#N)c(=NC(=O)c4ccncc4)n(Cc4ccco4)c3nc12	110% (inactive)	64.1% (inactive)	67% (inactive)	15.3% (inactive)	51.7%	67%	-1.58% (inactive)	7.74% (inactive)
N#CC1=C(N)OC2=C(C(=O)CCC2)C1CCc1ccccc1 (stereo unspecified)	98% (inactive)	91.9% (inactive)	103% (inactive)	14.2% (inactive)	89.3%	103%	-6.08% (inactive)	1.64% (inactive)

SMILES	viability [1]	viability [2]	viability [3]	differential viability (reversal) ([4]; H69AR cells + 2 uM doxorubicin)	viability [4, 7]	viability [4, 8]	inhibition [5]	inhibition [6]
O=C(NC(C(=O)c1ccccc1)N1CCOCC1)c1cccs1 (stereo unspecified)	87% (inactive)	100% (inactive)	96% (inactive)	15% (inactive)	81%	96%	-1.22% (inactive)	-4.36% (inactive)
C[N+](C)(C)CCCCCCCCCC[N+](C)(C)C	106% (inactive)	100% (inactive)	104% (inactive)	13.9% (inactive)	90%	104%	1.69% (inactive)	-1.5% (inactive)
CCOC(=O)c1c(C)[nH]c(C)c1C(=O)COC(=O)CNC(=O)c1ccc(OCC)cc1	96% (inactive)	77.9% (inactive)	88.3% (inactive)	4.05% (inactive)	84.2%	88.3%	-2.34% (inactive)	-0.66% (inactive)
CCN1CCN(C(=O)N[C@@H](C(=O)N[C@@H]2C(=O)N3[C@@H]2SC(C)(C)[C@@H]3C(=O)O)c2ccccc2)C(=O)C1=O	96% (inactive)	84.1% (inactive)	91.5% (inactive)	-13.4% (inactive)	105%	91.5%	-0.39% (inactive)	6.33% (inactive)
CC(C)CC(NC(=O)OC(C)(C)C)C(=O)NC(C(=O)N1CCCC1C(N)=O)C(C)C (stereo not drawn) (Boc-Leu-Val-Pro-NH2; configuration not given here)	103% (inactive)	101% (inactive)	111% (inactive)	17.5% (inactive)	93.8%	111%	0.78% (inactive)	-4.1% (inactive)
O=C(NC1CCCC1)C(NS(=O)(=O)c1cccc2nsnc12)c1ccccc1 (stereo unspecified)	116% (inactive)	103% (inactive)	79% (inactive)	-2.47% (inactive)	81.5%	79%	-8.08% (inactive)	8.18% (inactive)
CC(=O)OC(C)C[N+](C)(C)C (stereo unspecified)	103% (inactive)	86.7% (inactive)	104% (inactive)	14.9% (inactive)	89.3%	104%	-5.97% (inactive)	3.5% (inactive)
CCOc1ccc(-c2cn(S(=O)(=O)c3cccc4nsnc34)nc2N)cc1	117% (inactive)	94.8% (inactive)	84.8% (inactive)	3.21% (inactive)	81.6%	84.8%	34.9% (active)	31% (active)
CCCCCC#CCC#CCC#CCC#CCCCC(=O)O	152% (inactive)	66.2% (inactive)	93.6% (inactive)	-0.29% (inactive)	93.9%	93.6%	0.78% (inactive)	8.33% (inactive)
COc1ccccc1N(CC(=O)NC1CCCC1)C(=O)c1csnn1	97% (inactive)	89.7% (inactive)	90% (inactive)	32.5% (inactive)	57.5%	90%	-1.47% (inactive)	-8.36% (inactive)
CCC(C)n1ncn(-c2ccc(N3CCN(c4ccc(OCC5COC(Cn6cncn6)(c6ccc(Cl)cc6Cl)O5)cc4)CC3)cc2)c1=O (stereo unspecified)	84% (inactive)	7.76% (active)	69.8% (inactive)	-1.92% (inactive)	71.8%	69.8%	100% (active)	96.7% (active)
COc1ccc(NC(=O)CSc2ccccn2)cc1OC	87% (inactive)	97.3% (inactive)	95.1% (inactive)	20.2% (inactive)	74.9%	95.1%	2% (inactive)	1.82% (inactive)
CC(C)N(Cc1nc(-c2ccc(Cl)cc2)no1)C(=O)CN(C)S(=O)(=O)c1ccc(Cl)cc1	95% (inactive)	66.3% (inactive)	78.7% (inactive)	-7.31% (inactive)	86.1%	78.7%	-0.68% (inactive)	1.29% (inactive)
CCOc1ccccc1CN(Cc1ccco1)S(=O)(=O)c1ccc(-n2cnnn2)c(OC)c1	82.5% (inactive)	54.7% (inactive)	6.69% (active)	-67.4% (inactive)	74.1%	6.69%	-3.7% (inactive)	-2.06% (inactive)
COc1ccc(C)cc1C(=O)CCC(=O)Nc1ccccc1N1CCOCC1	90% (inactive)	54% (inactive)	1.36% (active)	-1.5% (inactive)	2.85%	1.36%	-6.27% (inactive)	1.31% (inactive)
Cn1c(-c2ccc(F)cc2)cnc1SCC(=O)Nc1ccccc1N1CCOCC1	94% (inactive)	103% (inactive)	102% (inactive)	12.9% (inactive)	88.8%	102%	-7.57% (inactive)	-4.55% (inactive)
CN(Cc1ccccc1)C(=O)c1ccccc1NC(=O)c1ccco1	94% (inactive)	104% (inactive)	101% (inactive)	13.5% (inactive)	87.1%	101%	-1.76% (inactive)	-2.55% (inactive)
Nc1cc(=O)[nH]c(SCC(=O)Nc2ccc(Br)cc2)n1	96% (inactive)	101% (inactive)	90.5% (inactive)	4.49% (inactive)	86%	90.5%	-0.52% (inactive)	-4.1% (inactive)
